The species named for experiment [1] is Cavia porcellus. The experiment is described as follows: Effective concentration required for its inhibition of nonspecific binding to guinea pig ileal membranes. The format is functional.
Experiment [2] addresses T1, Neuromedin-K receptor (Rattus norvegicus, UniProt P16177).
T1 sequence (P16177 whole entry): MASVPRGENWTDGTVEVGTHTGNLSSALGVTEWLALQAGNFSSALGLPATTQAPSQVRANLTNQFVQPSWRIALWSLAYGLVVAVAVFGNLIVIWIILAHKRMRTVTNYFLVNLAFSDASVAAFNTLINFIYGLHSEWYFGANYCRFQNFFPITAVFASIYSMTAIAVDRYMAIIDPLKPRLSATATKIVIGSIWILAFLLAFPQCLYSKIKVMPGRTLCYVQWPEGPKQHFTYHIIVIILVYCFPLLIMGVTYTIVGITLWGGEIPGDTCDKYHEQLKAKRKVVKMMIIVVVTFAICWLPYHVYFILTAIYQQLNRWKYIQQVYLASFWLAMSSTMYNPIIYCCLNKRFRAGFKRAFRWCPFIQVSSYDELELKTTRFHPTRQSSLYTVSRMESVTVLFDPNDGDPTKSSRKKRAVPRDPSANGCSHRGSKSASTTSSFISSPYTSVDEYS
The experiment is described as follows: Concentration required to inhibit the specific binding of [125I]BH-ELE to Neurokinin-3 (NK-3) receptor in rat brain synaptosomes. The format is subcellular. Summed up: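 Rat brain synaptosomes in Krebs-Ringer phosphate buffer with BSA, bacitracin and glucose. Incubated 15 min at 20 °C with 40 pM [125I]BHELE and increasing peptide concentrations, gamma counted. Triplicates, two to eight independent experiments; nonspecific binding defined with eledoisin 10⁻⁶ M. IC50 estimated from Hill plots of titration curves.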

In experiment [3] the target is Substance-P receptor (Rattus norvegicus, UniProt P14600). The experiment can be described thus: Concentration required to inhibit the specific binding of [125I]BH-SP to Neurokinin-1 (NK-1) receptor in rat brain synaptosomes. The class given is subcellular.
Chain of Substance-P receptor (P14600 whole entry): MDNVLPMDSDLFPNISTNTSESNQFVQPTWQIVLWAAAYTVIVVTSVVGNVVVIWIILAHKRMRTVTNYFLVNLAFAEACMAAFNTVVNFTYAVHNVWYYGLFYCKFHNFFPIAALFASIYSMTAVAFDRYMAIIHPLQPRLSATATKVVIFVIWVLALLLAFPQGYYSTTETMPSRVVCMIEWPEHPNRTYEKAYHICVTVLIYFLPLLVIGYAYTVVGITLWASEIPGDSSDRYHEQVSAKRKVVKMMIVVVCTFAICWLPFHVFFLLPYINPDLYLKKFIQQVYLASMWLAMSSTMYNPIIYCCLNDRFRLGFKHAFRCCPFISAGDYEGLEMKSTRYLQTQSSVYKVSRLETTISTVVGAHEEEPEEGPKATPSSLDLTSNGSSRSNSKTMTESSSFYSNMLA
Experiment [4] deals with T2, Substance-K receptor (Rattus norvegicus, UniProt P16610).
T2 sequence (P16610 whole entry): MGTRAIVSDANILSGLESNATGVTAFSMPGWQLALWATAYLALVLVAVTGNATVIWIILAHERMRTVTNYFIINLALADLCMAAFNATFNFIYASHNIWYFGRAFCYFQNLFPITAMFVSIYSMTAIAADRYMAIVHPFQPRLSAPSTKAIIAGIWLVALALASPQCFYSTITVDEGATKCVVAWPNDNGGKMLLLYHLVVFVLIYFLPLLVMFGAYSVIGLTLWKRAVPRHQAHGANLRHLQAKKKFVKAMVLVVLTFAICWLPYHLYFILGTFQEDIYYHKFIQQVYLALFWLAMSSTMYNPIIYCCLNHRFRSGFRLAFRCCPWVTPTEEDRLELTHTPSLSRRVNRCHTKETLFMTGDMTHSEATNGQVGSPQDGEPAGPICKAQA
The experiment can be described thus: Concentration required to inhibit the specific binding of [3H]NKA to Neurokinin-2 (NK-2) receptor in rat duodenum membranes.

This passage reports EC50 and IC50 results from ChEMBL document CHEMBL1127523, “Design and synthesis of side-chain conformationally restricted phenylalanines and their use for structure-activity studies on tachykinin NK-1 receptor” (J Med Chem, 1994).

For orientation: EC50 means the concentration giving half of the maximal effect. High values mean a less potent agent, low ones a more potent agent. By IC50 is commonly meant the concentration that inhibits the measured activity by half. In experiment [1], `CSCC[C@H](NC(=O)[C@H](CC(C)C)NC(=O)CNC(=O)[C@H](Cc1ccccc1)NC(=O)[C@@H](NC(=O)[C@H](CCC(N)=O)NC(=O)[C@H](CCC(N)=O)NC(=O)[C@@H]1CCCN1C(=O)[C@H](CCCCN)NC(=O)[C@@H]1CCCN1C(=O)[C@@H](N)CCCN=C(N)N)[C@H]1CCc2ccccc21)C(N)=O` registered an EC50 of 1.2 nM. Further, the IC50 in experiment [2] was 2200 nM; in experiment [3], 3.1 nM; in experiment [4], 380 nM.

Take `CSCC[C@H](NC(=O)[C@H](CC(C)C)NC(=O)CNC(=O)[C@@H](NC(=O)[C@H](Cc1ccccc1)NC(=O)[C@H](CCC(N)=O)NC(=O)[C@H](CCC(N)=O)NC(=O)[C@@H]1CCCN1C(=O)[C@H](CCCCN)NC(=O)[C@@H]1CCCN1C(=O)[C@@H](N)CCCNC(=N)N)[C@H]1CCc2cc3ccccc3cc21)C(N)=O`: the IC50 in experiment [2] was 110 nM; in experiment [3], 0.6 nM; in experiment [4] it was 29 nM.

In experiment [1], `CSCC[C@H](NC(=O)[C@H](CC(C)C)NC(=O)CNC(=O)[C@H](Cc1ccccc1)NC(=O)[C@H](NC(=O)[C@H](CCC(N)=O)NC(=O)[C@H](CCC(N)=O)NC(=O)[C@@H]1CCCN1C(=O)[C@H](CCCCN)NC(=O)[C@@H]1CCCN1C(=O)[C@@H](N)CCCN=C(N)N)C1Cc2ccccc2C1)C(N)=O` showed an EC50 of 4170 nM. Moreover, the IC50 in experiment [2] is above 10000 nM; in experiment [3], 2800 nM; in experiment [4], 3900 nM.

Take `CSCC[C@H](NC(=O)[C@H](CC(C)C)NC(=O)CNC(=O)[C@H](Cc1ccccc1)NC(=O)[C@@H]1Cc2ccccc2CN1C(=O)[C@H](CCC(N)=O)NC(=O)[C@H](CCC(N)=O)NC(=O)[C@@H]1CCCN1C(=O)[C@H](CCCCN)NC(=O)[C@@H]1CCCN1C(=O)[C@@H](N)CCCN=C(N)N)C(N)=O`: the figures for the IC50 in experiment [2], in experiment [3] and in experiment [4] were 1900 nM, 2400 nM and 520 nM, respectively.

In experiment [1], `CSCC[C@H](NC(=O)[C@H](CC(C)C)NC(=O)[C@@H]1CCCN1C(=O)[C@H](Cc1ccccc1)NC(=O)[C@H](Cc1ccccc1)NC(=O)[C@H](CCC(N)=O)NC(=O)[C@H](CCC(N)=O)NC(=O)[C@@H]1CCCN1C(=O)[C@H](CCCCN)NC(=O)[C@@H]1CCCN1C(=O)[C@@H](N)CCCN=C(N)N)C(N)=O` yielded an EC50 of 2 nM. The results for the IC50 in experiment [2], in experiment [3] and in experiment [4] were above 10000 nM, 2.9 nM and above 10000 nM, respectively.

On to `CSCC[C@H](NC(=O)[C@H](CC(C)C)NC(=O)CNC(=O)[C@@H]1Cc2ccccc2CN1C(=O)[C@H](Cc1ccccc1)NC(=O)[C@H](CCC(N)=O)NC(=O)[C@H](CCC(N)=O)NC(=O)[C@@H]1CCCN1C(=O)[C@H](CCCCN)NC(=O)[C@@H]1CCCN1C(=O)[C@@H](N)CCCN=C(N)N)C(N)=O`, for which the figures for the IC50 in experiment [2], in experiment [3] and in experiment [4] were 20000 nM, 1200 nM and 18000 nM, respectively.

Turning to `CSCC[C@H](NC(=O)[C@H](CC(C)C)NC(=O)CNC(=O)[C@@H](NC(=O)[C@H](Cc1ccccc1)NC(=O)[C@H](CCC(N)=O)NC(=O)[C@H](CCC(N)=O)NC(=O)[C@@H]1CCCN1C(=O)[C@H](CCCCN)NC(=O)[C@@H]1CCCN1C(=O)[C@@H](N)CCCN=C(N)N)C(C)(C)C)C(N)=O`, it took 2.5 nM to reach a half-maximal effect in experiment [1] (EC50). Besides, the IC50 in experiment [2] turned out to be 65 nM; in experiment [3] it was 2.6 nM; in experiment [4], 9 nM.

For the molecule `CSCC[C@H](NC(=O)[C@H](CC(C)C)NC(=O)CNC(=O)[C@H](Cc1ccccc1)NC(=O)/C(=C/c1ccccc1)NC(=O)[C@H](CCC(N)=O)NC(=O)[C@H](CCC(N)=O)NC(=O)[C@@H]1CCCN1C(=O)[C@H](CCCCN)NC(=O)[C@@H]1CCCN1C(=O)[C@@H](N)CCCN=C(N)N)C(N)=O`, the half-maximal effective concentration (EC50) in experiment [1] stood at 3100 nM. For the same molecule, the IC50 in experiment [2] was above 10000 nM; in experiment [4], 4900 nM.

On to `CSCC[C@H](NC(=O)[C@H](CC(C)C)NC(=O)CNC(=O)[C@H](CCSC)NC(=O)[C@H](Cc1ccccc1)NC(=O)[C@H](CCC(N)=O)NC(=O)[C@H](CCC(N)=O)NC(=O)[C@@H]1CCCN1C(=O)[C@H](CCCCN)NC(=O)[C@@H]1CCCN1C(=O)[C@@H](N)CCCNC(=N)N)C(N)=O`, for which the figures for the IC50 in experiment [2] and in experiment [3] were 1200 nM and 18 nM, respectively.

The molecule `CSCC[C@H](NC(=O)[C@H](CC(C)C)NC(=O)CNC(=O)[C@H](Cc1ccccc1)NC(=O)/C(=C\c1ccccc1)NC(=O)[C@H](CCC(N)=O)NC(=O)[C@H](CCC(N)=O)NC(=O)[C@@H]1CCCN1C(=O)[C@H](CCCCN)NC(=O)[C@@H]1CCCN1C(=O)[C@@H](N)CCCN=C(N)N)C(N)=O` came in with an EC50 in experiment [1] of 8.4 nM. Moreover, the IC50 came to 11700 nM in experiment [2] and 950 nM in experiment [4].

On to `CSCC[C@H](NC(=O)[C@H](CC(C)C)NC(=O)CNC(=O)[C@H](Cc1ccccc1)NC(=O)[C@H](CCSC)NC(=O)[C@H](CCC(N)=O)NC(=O)[C@H](CCC(N)=O)NC(=O)[C@@H]1CCCN1C(=O)[C@H](CCCCN)NC(=O)[C@@H]1CCCN1C(=O)[C@@H](N)CCCNC(=N)N)C(N)=O`, for which the results for the IC50 in experiment [2] and in experiment [3] were 7400 nM and 2700 nM, respectively.

For the molecule `CSCC[C@H](NC(=O)[C@H](CC(C)C)NC(=O)CNC(=O)[C@@H](NC(=O)[C@H](Cc1ccccc1)NC(=O)[C@H](CCC(N)=O)NC(=O)[C@H](CCC(N)=O)NC(=O)[C@@H]1CCCN1C(=O)[C@H](CCCCN)NC(=O)[C@@H]1CCCN1C(=O)[C@@H](N)CCCN=C(N)N)C(C)(C)S(C)(=O)=O)C(N)=O`, in experiment [1], the EC50 turned out to be 1.1 nM. Moreover, the IC50 in experiment [2] turned out to be 190 nM; in experiment [3], 7.84 nM; in experiment [4], 160 nM.

As to `CSCC[C@H](NC(=O)[C@H](CC(C)C)NC(=O)CNC(=O)[C@@H](NC(=O)[C@H](Cc1ccccc1)NC(=O)[C@H](CCC(N)=O)NC(=O)[C@H](CCC(N)=O)NC(=O)[C@@H]1CCCN1C(=O)[C@H](CCCCN)NC(=O)[C@@H]1CCCN1C(=O)[C@@H](N)CCCNC(=N)N)C1c2ccccc2-c2ccccc21)C(N)=O`, the half-maximal inhibitory concentration (IC50) in experiment [2] came out at 91 nM; in experiment [3] it was 2.5 nM; in experiment [4], 41 nM.

In turn, `CSCC[C@H](NC(=O)[C@H](CC(C)C)NC(=O)CNC(=O)[C@@H](NC(=O)[C@H](Cc1ccccc1)NC(=O)[C@H](CCC(N)=O)NC(=O)[C@H](CCC(N)=O)NC(=O)[C@@H]1CCCN1C(=O)[C@H](CCCCN)NC(=O)[C@@H]1CCCN1C(=O)[C@@H](N)CCCN=C(N)N)C1c2ccccc2-c2ccccc21)C(N)=O` displayed a concentration giving a half-maximal response (EC50) in experiment [1] of 5.7 nM.

On to `CSCC[C@H](NC(=O)[C@H](CC(C)C)NC(=O)CNC(=O)[C@@H](NC(=O)[C@H](Cc1ccccc1)NC(=O)[C@H](CCC(N)=O)NC(=O)[C@H](CCC(N)=O)NC(=O)[C@@H]1CCCN1C(=O)[C@H](CCCCN)NC(=O)[C@@H]1CCCN1C(=O)[C@@H](N)CCCNC(=N)N)C(C)(C)SC)C(N)=O`, for which the figures for the IC50 in experiment [2], in experiment [3] and in experiment [4] were 170 nM, 2.4 nM and 68 nM, respectively.

As for `CSCC[C@H](NC(=O)[C@H](CC(C)C)NC(=O)CNC(=O)[C@@H](NC(=O)[C@H](Cc1ccccc1)NC(=O)[C@H](CCC(N)=O)NC(=O)[C@H](CCC(N)=O)NC(=O)[C@@H]1CCCN1C(=O)[C@H](CCCCN)NC(=O)[C@@H]1CCCN1C(=O)[C@@H](N)CCCN=C(N)N)C(C)(C)SC)C(N)=O`, the EC50 in experiment [1] was found to be 1.7 nM. In other words, the single-digit nanomolar range.

For the molecule `CSCC[C@H](NC(=O)[C@H](CC(C)C)NC(=O)CNC(=O)[C@H](Cc1ccccc1)NC(=O)[C@@H](NC(=O)[C@H](CCC(N)=O)NC(=O)[C@H](CCC(N)=O)NC(=O)[C@@H]1CCCN1C(=O)[C@H](CCCCN)NC(=O)[C@@H]1CCCN1C(=O)[C@@H](N)CCCN=C(N)N)C(c1ccccc1)c1ccccc1)C(N)=O`, the EC50 in experiment [1] stood at 226 nM.

Regarding `CSCC[C@H](NC(=O)[C@H](CC(C)C)NC(=O)CNC(=O)[C@H](Cc1ccccc1)NC(=O)[C@@H](NC(=O)[C@H](CCC(N)=O)NC(=O)[C@H](CCC(N)=O)NC(=O)[C@@H]1CCCN1C(=O)[C@H](CCCCN)NC(=O)[C@@H]1CCCN1C(=O)[C@@H](N)CCCNC(=N)N)C(c1ccccc1)c1ccccc1)C(N)=O`, the concentration for half-maximal inhibition (IC50) in experiment [2] came out at 17000 nM; in experiment [3], 1300 nM; in experiment [4] it was 3600 nM.

`CSCC[C@H](NC(=O)[C@H](CC(C)C)NC(=O)CNC(=O)[C@@H](NC(=O)[C@H](Cc1ccccc1)NC(=O)[C@H](CCC(N)=O)NC(=O)[C@H](CCC(N)=O)NC(=O)[C@@H]1CCCN1C(=O)[C@H](CCCCN)NC(=O)[C@@H]1CCCN1C(=O)[C@@H](N)CCCNC(=N)N)C(c1ccccc1)c1ccccc1)C(N)=O`: the IC50 in experiment [2] was found to be 2200 nM; in experiment [3], 500 nM; in experiment [4] it was 670 nM.

The molecule `CSCC[C@H](NC(=O)[C@H](CC(C)C)NC(=O)CNC(=O)[C@H](Cc1ccccc1)NC(=O)[C@H](Cc1ccccc1)NC(=O)[C@H](CCC(N)=O)NC(=O)[C@H](CCC(N)=O)NC(=O)[C@@H]1CCCN1C(=O)[C@H](CCCCN)NC(=O)[C@@H]1CCCN1C(=O)[C@@H](N)CCCN=C(N)N)C(N)=O` [SUBSTANCE P] registered an IC50 in experiment [2] of 130 nM.
